# Source: PubChem (Sanford-Burnham Center for Chemical Genomics)
# Rows were chosen to be rich in hits. Some 1.3% of all compounds tested hit in one or more screens of this group.
# PfGluPho inh – PfG6PD enzyme inhibitors, primary screen, biochemical, fluorescence intensity, uHTS; glucose-6-phosphate dehydrogenase-6-phosphogluconolactonase (Plasmodium falciparum 3D7); PfGluPho enzyme, NADPH resazurin-diaphorase fluorescence; hit rate 0.78% among 350,000; inhibition, % at 20 µM;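 active means inhibition reaching at least a set limit at 20 µM in the primary screen, cut at about 59% in these data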;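 further: 0% = DMSO wells with substrate and 100% = DMSO wells lacking glucose-6-phosphate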
# HKDC1 inhibitor – HKDC1 hexokinase inhibitors, primary screen, biochemical, fluorescence, uHTS. hit rate 0.16% among 340,000. recombinant HKDC1, G6PDH/diaphorase resazurin coupled fluorescence. Q2TB90. AID 493160, 2011. inhibition, % at 20 µM;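 active means inhibition above about 35% when tested at 20 µM, limit read from the data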;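 further: plate controls were DMSO wells with enzyme for no effect and DMSO wells lacking enzyme for full effect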
#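 Assay system: recombinant HKDC1 hexokinase; detection: coupled resazurin fluorescence, excitation 525 nm, emission 613 nm; benchmarks: DMSO-plus-enzyme-mix negative control, buffer-substituted positive control; compound dosing: single 20 µM dose; schedule: 90 min at room temperature in dark; also added: glucose plus 1 mM ATP as hexokinase substrates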
# Diaphorase inh – diaphorase inhibitors and chemical oxidizers, primary screen, counter-screen for diaphorase-coupled primary assays, biochemical, uHTS, resorufin fluorescence; inhibition, % at 20 µM; hit rate 0.69% among 190,000; diaphorase resazurin-to-resorufin fluorescence, NADH, 16 min; bacterial (C. kluyveri) enzyme, not human;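 active means primary screen inhibition at 20 µM above a set limit, cut at about 50% in these data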;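 further: plate controls were DMSO with full reaction for no effect and wells lacking NADH for full effect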
#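 Benchmarks: positive control wells lacking NADH, neutral wells with DMSO only. System: bacterial diaphorase enzyme (C. kluyveri). Input: 0.14 U/mL diaphorase, enzyme working solution. Detection: resorufin fluorescence, excitation 544 nm, emission 590 nm. Times: 16-min room-temperature incubation before reading.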
# G6PDH counter – L. mesenteroides G6PDH inhibitors, counter-screen for G6PDH-coupled screening assays, biochemical, Leuconostoc mesenteroides enzyme; Purified L. mesenteroides G6PDH, diaphorase/resazurin coupled fluorescence, 45 min; glucose-6-phosphate dehydrogenase [Leuconostoc mesenteroides]; inhibition, % at 5 µM; hit rate 0.12% among 200,000; in the data active means inhibition above about 50%
# PfGluPho conf – PfG6PD inhibitors, hit retest, confirmation, biochemical, fluorescence intensity, single concentration. shares compounds with PfGluPho inh. recombinant PfGluPho, NADPH-diaphorase-resazurin fluorescence. inhibition, % at 20 µM. hit rate 34% among 2,400. AID 504753, 2011;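 active means inhibition of at least 50% at 20 µM in any single replicate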;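 further: 0% = DMSO with substrate and 100% = DMSO lacking glucose-6-phosphate substrate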
# Diaph ctr 10uM – diaphorase inhibitors and chemical oxidizers, confirmation, counter-screen for P. falciparum G6PD inhibitor project, biochemical, fluorescence intensity, 10 µM NADPH | shares compounds with PfGluPho inh | diaphorase-coupled resazurin reduction, NADPH 10 uM | inhibition, % at 20 µM | hit rate 39% among 820;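 active means average inhibition reaching 50% or more with the compound at 20 µM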;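 further: resorufin red fluorescence formed as diaphorase reduces resazurin using NADPH; 0% = DMSO with enzyme and 100% = DMSO without enzyme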
# Diaphorase 30uM – diaphorase inhibitors and chemical oxidizers, confirmation, counter-screen for P. falciparum G6PD inhibitor project, biochemical, fluorescence intensity, 30 µM NADPH; shares compounds with PfGluPho inh; Diaphorase/resazurin coupled assay, resorufin fluorescence; inhibition, % at 20 µM; hit rate 29% among 820; AID 504863, 2011;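 active means inhibition averaging 50% or more, tested at 20 µM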;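 further: 0% = DMSO with enzyme and 100% = DMSO wells lacking diaphorase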
# The depositor's hits bear a star; / = no result given.
SMILES,PfGluPho inh,HKDC1 inhibitor,Diaphorase inh,G6PDH counter,PfGluPho conf,others
CCOC(=O)C1=CC[C@H]2c3c(c4ccccc4n3C)C(=O)C1N2Cc1ccccc1,-4.6,3.4,/,/,/,
Cc1cccn2c(=O)c3cc(C(N)=S)c(=N)n(CCCOC(C)C)c3nc12,24.5,-4.7,35.2,7.3,/,
COc1cccc(N2CCN(S(=O)(=O)c3ccc(-n4cnnn4)cc3)CC2)c1,5.7,-3.5,/,/,/,
O=C(Nc1nnc(S(=O)(=O)N2CCOCC2)s1)c1ccc(Cl)cc1,104.5*,-1.2,/,/,72.2*,Diaph ctr 10uM=71.8*;Diaphorase 30uM=53.5*
CSC(=S)NN=C(C)c1cccc(C)n1,95.3*,-37.3,/,/,30.4,
O=[N+]([O-])c1ccc2nc(NN=Cc3ccc(O)cc3)sc2c1,14.5,-1.0,/,/,/,
Cn1nc(C(=O)NNC(=O)c2cccc(Cl)c2)ccc1=O,6.3,-6.8,/,/,/,
Cc1ccc(S(=O)(=O)NC2c3cccc4cccc(c34)C2Sc2nncn2C)cc1 (configuration not stated),1.0,-13.8,6.2,9.9,/,
Cc1onc(-c2ccccc2)c1C(=O)Nc1sc2c(c1C(N)=O)CCC2,12.7,3.0,15.2,14.9,/,
CCc1cccc(NC(=O)Cn2c(=O)n(CCC(=O)NCC3CCCO3)c(=O)c3cc(OC)c(OC)cc32)c1 (configuration not stated),1.7,-4.9,/,/,/,
COc1cccc(C(=O)OCC(=O)Nc2cc(C)on2)c1OC,-12.7,2.9,/,/,/,
N=c1n(CCN2CCOCC2)c2ccccc2n1CC(=O)c1cccc([N+](=O)[O-])c1,75.3*,7.1,/,/,-6.4,
O=S(=O)(c1ccccc1)N1CCNc2ccccc21,23.2,-0.9,/,/,/,
COC1C=CC=C(C)C(=O)NC2=CC(=O)C(N)=C(CC(C)CC(OC)C(O)C(C)C=C(C)C1OC(N)=O)C2=O (configuration not stated),-40.4,6.5,/,/,/,
CS(=O)(=O)N(CC(=O)N/N=C/c1cccs1)c1cccc(Cl)c1Cl,64.6*,0.4,8.6,0.7,43.5,
Cc1ccc(NS(=O)(=O)c2ccccc2Cl)c2c1CC(C)(C)O2,109.4*,2.3,20.7,10.2,59.2*,Diaph ctr 10uM=44.1;Diaphorase 30uM=30.2
COc1ccc(-c2csc(NC(=O)COC(=O)c3ccco3)n2)cc1,59.9*,-3.1,7.0,15.9,15.9,
O=C(Cn1sc2ccccc2c1=O)Nc1ccc(Cl)cc1,125.4*,/,/,/,95.8*,Diaph ctr 10uM=-30.1;Diaphorase 30uM=2.0
Cc1nnc(N/N=C/c2ccc(-c3ccc(Br)cc3)o2)n1N,61.0*,5.2,14.8,9.2,48.3,
Cc1cc(C(=O)COc2cccc(-n3cnnn3)c2)c(C)n1-c1ccccc1,74.1*,-2.8,17.0,1.9,26.4,
O=C(Cc1csc(N2CCOCC2)n1)N/N=C/c1ccc(O)c(O)c1O,72.4*,21.7,82.8*,-2.5,61.9*,Diaph ctr 10uM=57.0*;Diaphorase 30uM=64.4*
Cc1ccc(NC2Sc3ccccc3NC2=O)cc1Cl (configuration not stated),82.3*,-5.3,/,/,-6.0,
COc1ccc2c(c1)OC[C@H]1[C@H]2N2C(=O)CN(Cc3ccccc3)C(=O)[C@@]2(C)[C@H]1c1ccccc1,-2.8,5.3,/,/,/,
CCOC(=O)c1[nH]cc(-c2ccccc2)c1N1CCOCC1,72.7*,-7.6,12.9,8.2,25.3,
CN(C)c1ccc(C=c2c3cc([N+](=O)[O-])ccc3n3c2cc(-c2ccccc2)[n+]3C)cc1,120.0*,20.3,/,/,92.7*,Diaph ctr 10uM=24.2;Diaphorase 30uM=24.2
COc1ccc(C(=O)Nc2nnc(S(=O)(=O)N3CCOCC3)s2)cc1,78.4*,2.9,/,/,51.1*,Diaph ctr 10uM=38.8;Diaphorase 30uM=31.8
COc1cc(NC(C)CCCNC(C)C)c2ncccc2c1OC (configuration not stated),36.6,19.4,/,/,/,
COc1cccc(NC(=O)CSc2ccc(-c3ccco3)nn2)c1,15.7,10.7,/,/,/,
Cc1ccc(/C=C/C(=O)NCC2COc3ccccc3O2)o1 (configuration not stated),63.1*,-6.7,11.2,4.3,47.8*,Diaph ctr 10uM=5.4;Diaphorase 30uM=-7.9
Cc1ccc(SCCc2cc[n+](CC(=O)c3ccccc3)cc2)cc1,34.1,-1.6,-44.6,0.2,/,
